High-throughput results: PubChem BioAssay, The Scripps Research Institute Molecular Screening Center
Most compounds without a hit are left out; they make up all but 2.7% or so of the library.
PAFAH2 FP inh – inhibitors of human PAFAH2. inhibition, % at 3.39 µM. Q99487. actives 0.99% (n = 340,000). recombinant PAFAH2, FP-rhodamine activity probe, fluorescence polarization;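 active = inhibition above the mean over all tested compounds plus 3 SD, cut at about 30% in these data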;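 note: inhibitors block probe labeling of enzyme so polarization drops; 0% = enzyme with DMSO and 100% = wells lacking PAFAH2 protein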
PAFAH1B3 FP inh – blocks human PAF acetylhydrolase 1B catalytic subunit 3; Q15102; recombinant PAFAH1B3, FP-rhodamine probe, fluorescence polarization; inhibition, % at 3.39 µM; actives 0.28% (n = 340,000);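 active = inhibition above the screen-wide average of all tested compounds plus 3 SD, cut at about 25% in these data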;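 note: 0% = enzyme with DMSO only and 100% = wells lacking PAFAH1B3 protein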
Target sequence (Q15102 whole entry, looked up): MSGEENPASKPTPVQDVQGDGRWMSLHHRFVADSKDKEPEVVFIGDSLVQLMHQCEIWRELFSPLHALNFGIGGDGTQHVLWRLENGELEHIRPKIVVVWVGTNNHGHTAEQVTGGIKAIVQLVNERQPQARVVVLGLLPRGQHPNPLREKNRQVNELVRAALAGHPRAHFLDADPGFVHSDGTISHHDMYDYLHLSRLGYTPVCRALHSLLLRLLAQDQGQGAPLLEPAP
ARFGAP1 inh – inhibitors of rat ARFGAP1 | Arfgap1-stimulated ARF1 GTP hydrolysis, GDP FP detection | inhibition, % at 16.5 µM | actives 0.26% (n = 360,000) | AID 651572;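 active = inhibition above a per-plate limit, mean inhibition of low control wells plus 3 SD, cut at about 25% in these data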;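 note: 0% = DMSO wells with enzyme and 100% = wells lacking Arfgap1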
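System: truncated rat Arfgap1 GAP domain / Benchmarks: high control wells lacking Arfgap1, low control full reaction with DMSO / Times: compound-enzyme preincubation 20 min, reaction 120 min, detection 60 min, 25 °C / Repeats: one replicate per compound / Also added: human ARF1(Δ1-17)-GTP substrate / Measured by: Tracer-displacement fluorescence polarization with EDTA stop, 620/688 nm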
ASAP1 inh – ASAP1 ArfGAP inhibition; Q9ULH1; ASAP1-stimulated ARF1 GTP hydrolysis, GDP FP detection; inhibition, % at 16.5 µM; actives 0.19% (n = 360,000); AID 624377; in the data active = inhibition above about 25%;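 note: 0% = vehicle with enzyme and substrate and 100% = no enzyme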
PAFAH1B2 FP inh – blocks human PAF acetylhydrolase 1b catalytic subunit 2; AID 492953; inhibition, % at 3.39 µM; recombinant PAFAH1B2, FP-rhodamine activity probe, fluorescence polarization; P68402; actives 1.2% (n = 340,000);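 active = inhibition above the mean of all tested compounds plus 3 SD, cut at about 24% in these data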;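 note: 0% = enzyme with DMSO and 100% = wells lacking PAFAH1B2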
Target sequence (P68402 whole entry, looked up): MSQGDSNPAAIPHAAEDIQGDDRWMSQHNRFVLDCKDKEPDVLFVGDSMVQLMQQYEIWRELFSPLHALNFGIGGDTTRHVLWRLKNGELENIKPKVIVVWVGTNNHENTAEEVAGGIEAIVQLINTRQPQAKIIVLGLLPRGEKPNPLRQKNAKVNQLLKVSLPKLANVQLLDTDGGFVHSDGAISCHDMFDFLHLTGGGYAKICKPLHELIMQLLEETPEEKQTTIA
pPAFAH inh – inhibitors of human plasma PAF acetylhydrolase (pPAFAH); Q13093; recombinant pPAFAH, FP-rhodamine probe fluorescence polarization; inhibition, % at 3.39 µM; actives 1.5% (n = 330,000);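 active = inhibition above the mean inhibition across the screen plus 3 SD, cut at about 25% in these data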;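 note: inhibitors block binding of the rhodamine activity-based probe so polarization drops; 0% = enzyme with DMSO and 100% = wells lacking pPAFAH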
Starred values were filed as active, the others as inactive; x = not tested or not shown.

SMILES	PAFAH2 FP inh	PAFAH1B3 FP inh	ARFGAP1 inh	ASAP1 inh	PAFAH1B2 FP inh	pPAFAH inh
CN(C)c1ccc(/C=C/C=C2/C(=O)NC(=O)N(c3ccccc3)C2=O)cc1	-66	-52	5	28*	-40	x
O=C(Cn1ncc2c3ccccc3n(Cc3ccc(F)cc3)c2c1=O)N1CCC2(CC1)OCCO2	6	1	x	x	3	32*
O=P(NC(c1ccccc1)c1ccccc1)(Oc1ccccc1)Oc1ccccc1	-2	1	0	-17	-3	8
O=C1NC(=O)C(=Cc2ccc(Sc3ccccc3)o2)C(=O)N1	33*	-1	6	-8	29*	12
Cn1cc(C(=O)OCC(=O)Nc2ccccc2Cl)c2ccccc21	24	6	1	-14	4	x
O=C1NC(=O)C(Nc2ccc(Cl)c(Cl)c2)C(=O)N1	-2	2	14	47*	5	x
COc1ccccc1[As](=O)(O)CC(O)COc1ccc(Cl)cc1Cl (centres undefined)	x	x	-1	1	x	-8
Cc1nc2c(=O)n(C)c(=O)nc-2n(C)n1	54*	66*	-7	-3	28*	4
NP(=O)(OCCCc1ccccc1)Oc1ccccc1 (centres undefined)	24	6	-5	-8	62*	2
Cc1cccc(N2C(=O)NC(=O)/C(=C/c3ccc([N+](=O)[O-])o3)C2=O)c1	x	x	x	x	x	26*
CC1Oc2cc3c(-c4c(O)cc(O)c5c(O)c6c(cc45)OC(C)C(C)C6=O)c(O)cc(O)c3c(O)c2C(=O)C1C (centres undefined)	46*	60*	x	x	52*	91*
O=C(c1cccnc1)N1Cc2ccccc2-n2nncc2C1	x	x	7	-3	x	x
CC(=O)NC(Cc1ccc(N(CCCl)CCCl)cc1)C(=O)NC(C(=O)O)C(C)C (centres undefined)	1	-3	3	8	25*	0
Cc1ccc(-[n+]2c(Cc3nn(-c4ccccc4)c(C)[n+]3-c3ccc(C)cc3)nn(-c3ccccc3)c2C)cc1	x	x	8	6	x	x
O=C(c1cc2c(s1)CCCCCC2)N1CCC2(CC1)OCCO2	25	4	7	3	3	33*
CCOC(=O)CC(NC(=O)C(Cc1ccc(N(CCCl)CCCl)cc1)NC(C)=O)C(=O)OCC (centres undefined)	0	8	-10	2	11	-3
O=C1C(=O)c2ccccc2-c2ccccc21	58*	71*	-9	-18	43*	7
COc1ccc(OC(=O)N(C)C[C@H]2OCc3cnnn3CCCC(=O)N([C@@H](C)CO)C[C@@H]2C)cc1	x	x	-3	-16	x	x
O=C1CC(=O)N(Cc2ccccc2)C(=S)N1	3	-2	-2	19	31*	2
CCC(C)/C=C(C)/C=C/C1=CC2=C(Cl)C(=O)C(C)(OC(C)=O)C(=O)C2=CO1 (centres undefined)	22	17	x	x	21	32*
O=P(O)(Oc1ccccc1)OC(c1ccccc1)C(F)(F)F (centres undefined)	67*	0	1	4	52*	-11
O=C(Nc1ccc(Cl)cc1C(=O)c1ccccc1)c1ccccc1	4	1	-5	-8	-1	29*
O=C1CCCN1C(=O)c1cncc(Br)c1	-2	4	-2	-10	26*	0
COC1CC=C2CCN3CCC4=C(CC(=O)OC4)C23C1 (centres undefined)	x	x	9	-11	x	x
COC(=O)C1(F)C(=O)NC(=O)NC1O (centres undefined)	x	x	15	12	x	x
COC1/C=C/C=C(\C)Cc2cc(O)c(Cl)c(c2)N(C)C(=O)CC(OC(=O)C(C)C)C2(C)OC2C(C)C2CC1(O)NC(=O)O2 (centres undefined)	4	5	-5	13	-2	x
Cc1c2cnn(CC(=O)N3CCC4(CC3)OCCO4)c(=O)c2c(C)n1Cc1ccccc1	-3	2	5	-5	-2	5
CCOC(=O)c1cc2ccccc2n1C1CCN(Cc2ccccc2)CC1	x	x	-4	-5	x	x
O=C(OCc1ccccc1)N1CCC2CC1c1cc(N3Cc4ccccc4-n4nncc4C3)ccc12 (centres undefined)	x	x	-12	-6	x	x
COc1ccc(CN2C(=O)CC(=O)NC2=O)cc1	-4	1	10	-12	5	-2
